Results of several laboratories.
Lines come from different studies, so protocols differ.
BRAF: Serine/threonine-protein kinase B-raf (BRAF, Homo sapiens, UniProt P15056)
BRAF V600E: Serine/threonine-protein kinase B-raf (BRAF, Homo sapiens, UniProt P15056, V600E)

Cn1nc(C(=O)NCc2ccc(C(=O)O)cc2)cc1-c1ccc2[nH]ccc2c1  remaining binding (BRAF; cell-free assay, competition with immobilised ligand; 0.1 µM): 74%
COc1ccc(-c2csc(NN=C(CS(=O)(=O)c3ccccc3)c3ccc(F)cc3)n2)cc1  inhibition (BRAF V600E; enzyme activity, inhibitor, ATP luminescence; 10 µM): 89%
N#CCCc1ccc2c(c1)-c1[nH]c3ccc([N+](=O)[O-])cc3c1CC(=O)N2  remaining signal (BRAF; cell-free assay; 0.5 µM): 99.3%
Cc1ccc(C(CS(=O)(=O)c2ccccc2)=NNc2nc(C)c(N=Nc3ccccc3)s2)cc1  inhibition (BRAF V600E; enzyme activity, inhibitor, ATP luminescence; 1 µM): 63%
c1nc2c(Nc3ccc4c(c3)OCCO4)nc(Nc3ccc4c(c3)OCCO4)nc2[nH]1  activity vs control (BRAF; enzyme activity, inhibitor; 10 µM): 92%
Cc1nc(N2CC[C@@H](O)C2)ncc1-c1cc(C(F)(F)F)cc2[nH]ncc12  remaining binding (BRAF; cell-free assay, competition with immobilised ligand; 1 µM): 73%
Cc1ccc(NC(=O)c2ccc(CN3CCN(C)CC3)cc2)cc1Nc1nc(-c2cccnc2)cs1  remaining signal (BRAF; cell-free assay; 0.5 µM): 92.3%
Cc1ccc(C(CS(=O)(=O)c2ccccc2)=NNC2=NC(=O)C(=NNc3ccc(Cl)cc3)S2)cc1  inhibition (BRAF V600E; enzyme activity, inhibitor, ATP luminescence; 1 µM): 61%
O=C(NS(=O)(=O)c1ccc(NCC2CCOCC2)c([N+](=O)[O-])c1)c1ccc(N2CCN(Cc3ccc(C(F)(F)F)cc3-c3ccc(Cl)cc3)CC2)cc1Oc1cnc2[nH]ccc2c1  remaining binding (BRAF V600E; cell-free assay, competition with immobilised ligand; 1 µM): 83%
Cc1cnn2ncc(-c3ccnc(N(C)C)n3)c2c1  remaining binding (BRAF V600E; binding; 1 µM): 91%
Cc1ccc(C(=O)NCc2ccsc2)cc1C#Cc1cn(C(C)C)c2ncnc(N)c12  activity vs control (BRAF V600E; enzyme activity, inhibitor; 1 µM): 9%
Cc1sc(C(=O)NC2COC2)cc1-n1cc(NC(=O)Nc2c(F)cccc2Cl)cn1  remaining activity (BRAF; enzyme activity, inhibitor; 10 µM): 105%
Cc1ccc(C(CS(=O)(=O)c2ccccc2)=NNC2=NC(=O)C(=NNc3ccccc3)S2)cc1  inhibition (BRAF V600E; enzyme activity, inhibitor, ATP luminescence; 1 µM): 67%
COc1ccc2cc(OCC3(C(=O)O)CN(C(=O)c4ccc(F)cc4)C3)ccc2c1  remaining binding (BRAF; cell-free assay, competition with immobilised ligand; 1 µM): 93%
CC(C)(C)c1nc2c(s1)c1nc(N)ncc1c1ccc(NS(=O)(=O)c3c(F)cccc3F)c(F)c12  remaining activity (BRAF V600E; enzyme activity, inhibitor, radiometric; 1 µM): 27%
COc1cc2nccc(Oc3ccc(NC(=O)Nc4ccc(F)cc4F)c(F)c3)c2cc1OC  ΔTm (BRAF; thermal stability, DSF; 10 µM): > 10 °C
Cc1ccc(C(=O)Nc2ccc(CN3CCN(C)CC3)c(C(F)(F)F)c2)cc1C#Cc1cnc2cccnn12  remaining signal (BRAF; cell-free assay; 23.5 nM): 15%
CC(C)(C)c1nc(-c2cccc(NS(=O)(=O)c3c(F)cccc3F)c2F)c(-c2ccnc(N)n2)s1  activity vs control (BRAF; enzyme activity, inhibitor, radiometric; 1 µM): 5%
Cc1nc(C2CCN(C(=O)c3ccc(OC(F)(F)F)cc3N)CC2)c2ncc(N3CCN(C)CC3)cc2n1  remaining binding (BRAF; cell-free assay, competition with immobilised ligand; 1 µM): 100%
Cc1ccc(C(CS(=O)(=O)c2ccccc2)=NNc2nc(-c3ccc(OCCCCOc4ccc(-c5csc(NN=C(CS(=O)(=O)c6ccccc6)c6ccc(C)cc6)n5)cc4)cc3)cs2)cc1  inhibition (BRAF V600E; enzyme activity, inhibitor, ATP luminescence; 10 nM): 32%
CNC(=O)c1ccc(Nc2ncc(C(F)(F)F)c(NCc3nccnc3N(C)S(C)(=O)=O)n2)cc1  remaining binding (BRAF V600E; cell-free assay, competition with immobilised ligand; 0.1 µM): 100%
O=C(Nc1cnn(-c2csc(C(=O)NC3COC3)c2)c1)Nc1ccccc1Cl  remaining activity (BRAF; enzyme activity, inhibitor; 5 µM): 93.3%
N[C@@H]1CCN(c2nccc(-c3cnn4ncccc34)n2)C1  remaining binding (BRAF; binding; 1 µM): 100%
Nc1ncnc2occ(-c3ccc(NC(=O)Nc4cc(C(F)(F)F)ccc4F)cc3)c12  remaining signal (BRAF V600E; cell-free assay; 20 µM): 0.05%
CC(C)(C)c1nc(-c2cccc(NS(=O)(=O)c3c(F)cccc3F)c2F)c(-c2ccnc(N)n2)s1  inhibition (BRAF V600E; enzyme activity, inhibitor, ATP luminescence; 1 µM): 81%
C[S+]([O-])c1ccc(-c2nc(-c3ccncc3)c(-c3ccc(F)cc3)[nH]2)cc1 (stereo not shown)  remaining signal (BRAF; cell-free assay; 0.5 µM): 78.8%
Cc1cc(NC(=O)c2cccc3cc(-c4cccc5[nH]nc(N)c45)ccc23)ccc1F  activity vs control (BRAF V600E; enzyme activity, inhibitor; 0.1 µM): 100%
O=C1NC(c2ccccn2)Sc2ccccc21 (stereo not shown)  remaining binding (BRAF V600E; cell-free assay, competition with immobilised ligand; 1 µM): 94%
NC(=S)NN=C(CS(=O)(=O)c1ccccc1)c1ccc(F)cc1  inhibition (BRAF V600E; enzyme activity, inhibitor, ATP luminescence; 1 µM): 76%
CNC(=O)Nc1ccc2c(c1)[C@@]1(CC2)OC(=O)N(CC(=O)N(Cc2ccc(F)cc2)[C@@H](C)C(F)(F)F)C1=O  remaining binding (BRAF V600E; cell-free assay, competition with immobilised ligand; 1 µM): 96%
Cc1ccc(C(CS(=O)(=O)c2ccccc2)=NN=C2N=C(c3ccc(C)cc3)CS2)cc1  inhibition (BRAF V600E; enzyme activity, inhibitor, ATP luminescence; 10 µM): 86%
